Reference: ChEMBL document CHEMBL2034969, “Bioactive carbazole alkaloids from Clausena wallichii roots” (J Nat Prod, 2012)
In brackets after ≈: the same amount, converted by molar mass. Activity calls are given as the source filed them. The calls are words filed in the database; no cut-off is given here.

Key:
KB = experiment: Cytotoxicity against human KB cells by resazurin reduction assay; type: functional, cell-based
Staphylococcus aureus [1] = experiment: Antibacterial activity against methicillin-resistant Staphylococcus aureus SK1 by broth dilution method; type: functional
NCI-H187 = experiment: Cytotoxicity against human NCI-H187 cells by resazurin reduction assay; type: functional, cell-based
Escherichia coli = experiment: Antibacterial activity against Escherichia coli TISTR 780 by broth dilution method; type: functional
In short: (§1)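 MIC found by 2-fold serial dilution in Mueller Hinton broth following CLSI (2002) recommendations. Test substances dissolved in DMSO. Vancomycin and gentamycin run as reference drugs.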

MCF7 = experiment: Cytotoxicity against human MCF7 cells by resazurin reduction assay; type: functional, cell-based
Staphylococcus aureus [2] = experiment: Antibacterial activity against Staphylococcus aureus TISTR 1466 by broth dilution method; type: functional; in short: as §1
Salmonella typhimurium = experiment: Antibacterial activity against Salmonella typhimurium TISTR 292 by broth dilution method; type: functional, Salmonella enterica subsp. enterica serovar Typhimurium; in short: as §1
[3] = Homo sapiens, KB, read-out: IC50
[4] = Homo sapiens, NCI-H187, read-out: IC50
[5] = Homo sapiens, MCF7, read-out: IC50
[6] = Salmonella enterica subsp. enterica serovar Typhimurium

Row | Compound | IC50 (KB; [3]) | MIC (Staphylococcus aureus [1]) | IC50 (NCI-H187; [4]) | MIC (Escherichia coli) | IC50 (MCF7; [5]) | MIC (Staphylococcus aureus [2]) | MIC (Salmonella typhimurium; Salmonella enterica) | IC50 (KB; kb) | IC50 (MCF7; mcf7) | IC50 (NCI-H187; nci-h187) | MIC (Salmonella typhimurium; [6])
1 | COc1cc2[nH]c3ccccc3c2cc1O | 213 µM | inactive | 27.4 µM | 128 µg/mL (≈ 600 µM) | 31.4 µM | inactive | 128 µg/mL (≈ 600 µM) |  |  |  | 
2 | COC(=O)c1ccc2[nH]c3ccccc3c2c1 | 59.7 µM | inactive | 95.8 µM | 128 µg/mL (≈ 568 µM) | 170 µM | inactive | 128 µg/mL (≈ 568 µM) |  |  |  | 
3 | COc1ccc2c(c1)[nH]c1cc(O)c(C=O)cc12 | 181 µM | 128 µg/mL (≈ 531 µM) | 45.9 µM | inactive | 69.1 µM | inactive | 128 µg/mL (≈ 531 µM) |  |  |  | 
4 | COc1ccc2c(c1)[nH]c1c(CC=C(C)C)c(O)c(C=O)cc12 |  | inactive | 42.3 µM | 128 µg/mL (≈ 414 µM) | 53.9 µM | inactive | 128 µg/mL (≈ 414 µM) | Not Active |  |  | 
5 | CC(C)=CCc1c(O)c(C=O)cc2c1[nH]c1cc(O)ccc12 [7-HYDROXYHEPTAPHYLLINE] | 107 µM | 4 µg/mL (≈ 13.5 µM) | 19.6 µM | 64 µg/mL (≈ 217 µM) |  | 8 µg/mL (≈ 27.1 µM) | 64 µg/mL (≈ 217 µM) |  | Not Active |  | 
6 | CC1(C)C=Cc2c(ccc3[nH]c4cc(O)c(C=O)cc4c23)O1 [CLAURAILAS D] | 293 µM | 128 µg/mL (≈ 436 µM) | 60.8 µM | 64 µg/mL (≈ 218 µM) | 66.1 µM | inactive | 128 µg/mL (≈ 436 µM) |  |  |  | 
7 | Cc1cc2c([nH]c3ccc4c(c32)C=CC(C)(C)O4)c(-c2c(O)c(C)cc3c2[nH]c2ccc4c(c23)C=CC(C)(C)O4)c1O [CLAUSENAWALLINE A] |  | 128 µg/mL (≈ 230 µM) |  | inactive |  | 64 µg/mL (≈ 115 µM) | 128 µg/mL (≈ 230 µM) |  |  |  | 
8 | COc1cc2[nH]c3c(CC=C(C)C)c(O)c(C=O)cc3c2c(-c2cc3c(cc2O)[nH]c2ccccc23)c1O [CLAUSENAWALLINE B] |  | 16 µg/mL (≈ 31.6 µM) |  | 128 µg/mL (≈ 253 µM) |  | 8 µg/mL (≈ 15.8 µM) | 128 µg/mL (≈ 253 µM) |  |  |  | 
9 | Cc1cc2c([nH]c3ccc4c(c32)C=CC(C)(C)O4)c2c1OC(C)(C)C=C2 [CLAUSENAWALLINE C] |  | inactive |  | 128 µg/mL (≈ 371 µM) |  | inactive | 128 µg/mL (≈ 371 µM) | Not Active | Not Active | Not Active | 
10 | COc1ccc2c(c1)[nH]c1cc(OC)c(O)cc12 [CLAUSENAWALLINE D] |  | inactive |  | 128 µg/mL (≈ 526 µM) |  | inactive | 128 µg/mL (≈ 526 µM) |  |  |  | 
11 | COc1cc2[nH]c3ccc(O)c(-c4c(O)c(C)cc5c4[nH]c4ccc6c(c45)C=CC(C)(C)O6)c3c2cc1C [CLAUSENAWALLINE E] |  | 8 µg/mL (≈ 15.9 µM) |  | 128 µg/mL (≈ 254 µM) |  | 8 µg/mL (≈ 15.9 µM) | 128 µg/mL (≈ 254 µM) |  |  |  | 
12 | COC(=O)c1cc2c([nH]c3ccccc32)c(O)c1-c1c(O)c(C=O)cc2c1[nH]c1cc(OC)ccc12 [CLAUSENAWALLINE F] | 10.2 µM | 64 µg/mL (≈ 133 µM) | 4.5 µM | 128 µg/mL (≈ 266 µM) | 62.3 µM | 64 µg/mL (≈ 133 µM) |  |  |  |  | inactive
13 | COC(=O)c1ccc2[nH]c3cc(OC)ccc3c2c1 [CLAUSINE C] |  | inactive |  | inactive |  | inactive | 128 µg/mL (≈ 501 µM) | Not Active | Not Active | Not Active | 
14 | COC(=O)c1cc2c(cc1OC)[nH]c1ccccc12 [CLAUSINE L] |  | inactive |  | 128 µg/mL (≈ 501 µM) |  | inactive | 128 µg/mL (≈ 501 µM) | Not Active | Not Active | Not Active | 
15 | COC(=O)c1cc2c(cc1OC)[nH]c1cc(OC)ccc12 [CLAUSZOLINE C] |  | inactive |  | 128 µg/mL (≈ 449 µM) |  | inactive | 128 µg/mL (≈ 449 µM) | Not Active | Not Active | Not Active | 
16 | COc1ccc2c(c1)[nH]c1ccc(C=O)cc12 [CLAUSZOLINE K] |  | 128 µg/mL (≈ 568 µM) |  | 128 µg/mL (≈ 568 µM) |  | inactive |  | Not Active | Not Active | Not Active | inactive
17 | COc1cccc2c1C(=O)c1c(O)c3c(c(O)c1C2=O)C[C@@](O)(C(=O)CO)C[C@@H]3O[C@H]1C[C@H](N)[C@H](O)[C@H](C)O1 [DOXORUBICIN] | 1.7 µM |  | 0.1 µM |  | 16.8 µM |  |  |  |  |  | 
18 | Cc1c2ccncc2c(C)c2c1[nH]c1ccccc12 [ELLIPTECINE] | 5.2 µM |  | 3.1 µM |  |  |  |  |  |  |  | 
19 | COc1cc2[nH]c3ccccc3c2cc1C=O [GLYCOSININE] | 103 µM | 128 µg/mL (≈ 568 µM) | 18.2 µM | inactive | 111 µM | inactive | 128 µg/mL (≈ 568 µM) |  |  |  | 
20 | Cc1cc2c([nH]c3ccccc32)c2c1OC(C)(C)C=C2 [GRINIMIBINE] | 263 µM | inactive | 58.9 µM | 128 µg/mL (≈ 486 µM) | 28.8 µM | inactive |  |  |  |  | inactive
21 | CC(C)=CCc1c(O)c(C=O)cc2c1[nH]c1ccccc12 [HEPTAPHYLLINE] | 94.2 µM | inactive | 20.2 µM | 128 µg/mL (≈ 458 µM) | 171 µM | inactive | 128 µg/mL (≈ 458 µM) |  |  |  | 
22 | COc1ccc2c(c1)[nH]c1cc(OC)c(C=O)cc12 [LANSINE] |  | inactive |  | 128 µg/mL (≈ 501 µM) |  | inactive |  | Not Active | Not Active | Not Active | inactive
23 | O=Cc1cc2c(cc1O)[nH]c1ccccc12 [MUKONAL] |  | 64 µg/mL (≈ 303 µM) |  | 128 µg/mL (≈ 606 µM) |  | inactive | 128 µg/mL (≈ 606 µM) | Not Active | Not Active | Not Active | 
24 | COC(=O)c1cc2c(cc1O)[nH]c1ccccc12 [MUKONIDINE] |  | 64 µg/mL (≈ 265 µM) | 134 µM | 128 µg/mL (≈ 531 µM) | 205 µM | 64 µg/mL (≈ 265 µM) | 32 µg/mL (≈ 133 µM) | Not Active |  |  | 
25 | CN[C@H](CC(C)C)C(=O)N[C@H]1C(=O)N[C@@H](CC(N)=O)C(=O)N[C@H]2C(=O)N[C@H]3C(=O)N[C@H](C(=O)N[C@H](C(=O)O)c4cc(O)cc(O)c4-c4cc3ccc4O)[C@H](O)c3ccc(c(Cl)c3)Oc3cc2cc(c3O[C@@H]2O[C@H](CO)[C@@H](O)[C@H](O)[C@H]2O[C@H]2C[C@](C)(N)[C@H](O)[C@H](C)O2)Oc2ccc(cc2Cl)[C@H]1O [VANCOMYCIN] |  |  |  |  |  | 0.25 µg/mL (≈ 0.173 µM) |  |  |  |  | 
26 | GENTAMICIN |  |  |  | 0.25 µg/mL |  |  |  |  |  |  | 0.125 µg/mL
